Screening results: PubChem BioAssay, several laboratories
Sampled rows, rich in hits. Any-hit rate of the full collection: about 2.5%.
MBD2 DNA inh: MBD2-methylated oligo binding inhibition. Q9UBB5. TR-FRET, MBD2 binding to methylated oligonucleotide. inhibition, % at 4.4 µM. hit rate 0.31% among 370,000. AID 686964; in the data active means inhibition above about 13%
Target sequence (Q9UBB5 whole entry, looked up): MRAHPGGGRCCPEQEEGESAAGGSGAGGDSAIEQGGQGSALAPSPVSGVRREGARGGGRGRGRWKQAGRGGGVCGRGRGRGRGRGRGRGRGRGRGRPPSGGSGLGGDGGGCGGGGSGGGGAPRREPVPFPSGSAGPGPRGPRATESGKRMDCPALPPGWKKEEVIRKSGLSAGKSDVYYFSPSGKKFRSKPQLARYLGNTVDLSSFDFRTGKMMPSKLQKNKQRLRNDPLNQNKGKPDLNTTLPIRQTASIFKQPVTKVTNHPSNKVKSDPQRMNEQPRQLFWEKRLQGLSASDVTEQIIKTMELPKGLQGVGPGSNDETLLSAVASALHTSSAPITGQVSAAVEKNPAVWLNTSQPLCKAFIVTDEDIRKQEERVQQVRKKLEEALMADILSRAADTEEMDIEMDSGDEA
Pemphigus Ab inh: blocks pemphigus antibody binding to human desmoglein-3 | P32926 | hit rate 0.48% among 310,000 | DSG3-coupled beads, scFv-anti-DSG3-GFP binding, flow cytometry; hits give low values | binding (percent of control), % at 10 µM | AID 588358;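 active means binding more than 3 SD below its plate's average and above zero; inconclusive means below that plate limit but binding exactly zero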;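 further: hits lower antibody fragment binding to DSG3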
SUMO1 PPI mod: SUMO1-SIM interaction modulation | hit rate 0.33% among 360,000 | AID 602429 | inhibition, % at 20 µM | SUMO1 binding to a labelled peptide, TR-FRET, 1 h
Target sequence (P63165 whole entry, looked up): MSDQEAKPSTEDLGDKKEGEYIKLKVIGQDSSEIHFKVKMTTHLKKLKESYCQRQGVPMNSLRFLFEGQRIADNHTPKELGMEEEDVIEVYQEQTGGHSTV
UHRF1 MBD2 ctr: blocks human UHRF1 binding to methylated DNA. hit rate 0.75% among 370,000. UHRF1 binding to methylated oligo, TR-FRET. inhibition, % at 4.4 µM; in the data active means inhibition above about 21%;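 further: UHRF1 SRA domain binding a hemimethylated CpG hairpin DNA probe; 0% = median of test compound wells and 100% = reference inhibitor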
HCV NS3 hel inh: HCV NS3 helicase inhibition; NS3 helicase DNA unwinding, Cy5 molecular beacon fluorescence; hit rate 0.56% among 290,000; inhibition, % at 10.9 µM;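 active means inhibition above the mean of all tested compounds plus 3 SD, set per campaign, cut at about 35% in these data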;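 further: 0% = DMSO wells and 100% = thioflavine S control wells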
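Assay system – hepatitis C virus NS3 helicase domain fragment enzyme · Buffer or medium – MOPS pH 6.5, MgCl2, DTT, Tween20, BSA · Reagent – Cy5/quencher beacon DNA duplex and ATP to start · Compound – single 10.9 µM dose · Timing – 1 h at 25 °C · Technique – Cy5 beacon fluorescence read at start and 1 h · Measure – % inhibition of unwinding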
DNMT1 block: blocks human DNA methyltransferase DNMT1; DNMT1 molecular beacon, Hinp1I cleavage, fluorescence; inhibition (reported as % activation of signal), % at 10 µM; hit rate 0.83% among 360,000; AID 588458; in the data active means inhibition above about 50%
NS3 helicase cf: confirmation of Hepatitis C virus NS3 helicase inhibitors. inhibition, % at 10.9 µM. shares compounds with HCV NS3 hel inh. NS3 helicase DNA unwinding, Cy5 molecular beacon fluorescence. hit rate 31% among 1,600;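 active means inhibition above the mean of all tested compounds plus 3 SD, cutoff set per campaign, cut at about 36% in these data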
DNA FID counter: counter-screen for HCV NS3 helicase inhibitors: DNA intercalator displacement; shares compounds with HCV NS3 hel inh; DNA fluorescent intercalator displacement, fluorescence; inhibition, % at 7.9 µM; hit rate 4% among 1,600; AID 1945;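 further: 0% = vehicle and 100% = reference compound; higher means more displacement of ethidium bromide from the DNA hairpin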
FID counter DR: DNA intercalator displacement in dose response | fluorescent intercalator displacement from DNA, fluorescence | IC50, µM | 120 tested, under 10 active | shares compounds with HCV NS3 hel inh; call rule not given here
* = called active by the depositor; u = inconclusive; x = not tested or not shown. Unless noted, no stated cut-off is given here; in the data, active means inhibition above about 37%; inactive means the rest.

SMILES	MBD2 DNA inh	Pemphigus Ab inh	SUMO1 PPI mod	UHRF1 MBD2 ctr	HCV NS3 hel inh	DNMT1 block	NS3 helicase cf	DNA FID counter	others
Cc1ccc(C(=O)NCC(=O)OCC(=O)c2cc(C)n(Cc3ccco3)c2C)cc1	1	113	0	-3	5	6	x	x
Cc1ccc(/C=C2\Oc3cc(OCC(=O)NN)ccc3C2=O)o1	3	98	-25	2	39*	-6	-1	-4
Cc1cc(N(C)C)c(C#N)c(N2CCOCC2)n1	-1	98	0	6	4	4	x	x
NC(=S)N/N=C/c1ccc(C23CC4CC(CC(C4)C2)C3)cc1	x	x	x	x	56*	x	37*	-6	FID counter DR=>79
CN1CCN(Cc2c(O)ccc3occ(C(=O)c4ccccc4)c23)CC1	4	100	2	17	-13	0	x	x
CCOc1ccccc1N1CCN(c2nc(N)c(C#N)c(CC#N)c2C#N)CC1	6	111	29	-2	36*	-6	-18	-10
CCOC(=O)C1CCN(C(=S)NC2CCCC2)CC1	5	103	-1	1	5	0	x	x
COc1ccccc1-n1c(SCC(=O)N2CCCCC2)nc(O)c(Cc2ccccc2)c1=O	3	x	8	1	-1	5	x	x
CCCOC(=O)c1ccc(NC(=O)c2cnccn2)cc1	2	97	13	0	7	-2	x	x
COc1ccccc1Nc1nn2c(=O)c3ccc(C(=O)N4CCCCC4)cc3nc2s1	-2	94	5	1	1	-2	x	x
N#Cc1c(N2C(=O)Nc3ccccc3N2O)sc2c1CCCCCC2	1	113	-2	7	42*	5	54*	-7
Cc1occc1C(=O)NNC(=S)NC(=O)COc1ccc(Cl)cc1Cl	2	x	1	4	72*	1	58*	-6	FID counter DR=>79
CCCCOc1ccc(N2C(=O)CC(N(O)c3ccccc3)C2=O)cc1 (stereo not drawn)	3	91	-1	0	37*	1	-2	13
O=C(O)c1ccc(N/N=C/c2ccc(-c3cc(Cl)ccc3Cl)o2)cc1	2	105	14	11	40*	7	62*	14
CC(C)(C)c1ccc(C(=O)C2CC2)cc1	2	99	1	2	x	3	x	x
O=C(CCC1CCN(Cc2ccc(Cl)cc2)CC1)NC1CC1	1	98	0	1	36*	-1	-15	1
COc1ccc(NC(=O)COC(=O)c2ccc(S(=O)(=O)N3CC(C)CC(C)C3)cc2)cc1OC (stereo not drawn)	2	102	11	1	x	20	x	x
COc1ccc(/C=C2/S/C(=N/S(=O)(=O)Cc3ccccc3)NC2=O)cc1OC	3	106	-20	4	42*	3	57*	-33
COc1ccc(CCN2C(=O)CC(Nc3ccc(N4CCOCC4)cc3)C2=O)cc1OC (stereo not drawn)	-7	99	-18	-3	46*	-15	2	-18
O=C(/C=C/c1ccc(Cl)cc1Cl)N1CCN(c2ccc([N+](=O)[O-])c(N3CCOCC3)c2)CC1	2	95	-4	3	-4	-6	x	x
Cc1ccc(C)c(N2CCN(C(=O)c3ccc4nc(-c5ccco5)c(-c5ccco5)nc4c3)CC2)c1	-10	69*	-2	0	37*	44	76*	-20	FID counter DR=>79
Cc1nnc(SCC2=C(C(=O)O)N3C(=O)C(NC(=O)Cn4nc(C(F)F)c(Cl)c4C)C3SC2)s1 (stereo not drawn)	0	104	16	0	45*	0	38*	-22
Cc1cc(=O)[nH]c(SCCc2ccccc2)n1	2	96	0	-13	15	1	x	x
Cc1ccc(N(Cc2cc3ccc(C)cc3[nH]c2=O)S(C)(=O)=O)c(C)c1	0	102	-2	0	10	1	x	x
CC(=O)OCC1=C(C(=O)O)N2C(=O)C(NC(=O)Cn3nc(C(F)F)c(Cl)c3C)C2SC1 (stereo not drawn)	1	106	17	1	40*	19	18	-9
SMILES	MBD2 DNA inh	Pemphigus Ab inh	SUMO1 PPI mod	UHRF1 MBD2 ctr	HCV NS3 hel inh	DNMT1 block	NS3 helicase cf	DNA FID counter	others
O=C1N=c2ccccc2=C1c1sc(Nc2ccc(O)cc2)nc1O	-5	-15*	4	2	72*	-1	27	4
COC(=O)c1ccc(CN2CCN(CC(C)C)C(CCO)C2)cc1 (stereo not drawn)	-11	97	-3	-2	38*	0	-16	0
CN(C)c1ccc(N=Nc2ccc(C(=O)O)cc2)cc1	0	95	-39	29*	63*	33	-20	-3
Cc1nnc(SCC2=C(C(=O)O)N3C(=O)C(NC(=O)c4cc(F)c(F)cc4Cl)C3SC2)s1 (stereo not drawn)	3	101	6	1	36*	10	11	-23
O=C1NC[C@H](CC2CCCCC2)N(CC2CCCCC2)C1=O	0	104	1	-2	x	-1	x	x
Cc1nc(N[C@@H](Cc2c[nH]c3ccccc23)C(=O)O)c2oc3ccccc3c2n1	-1	x	x	0	42*	x	-5	-10
COc1ccc(-c2nc3c(c(=O)c4ccccc4n3C)c(=O)n2Cc2ccccc2)cc1	-3	96	-2	0	2	16	x	x
CC(C)Nc1nc(Oc2ccc(=O)n(-c3ccccc3)n2)nc(N(C)C)n1	4	x	-2	-2	36*	-10	-3	-20
O=C(COC(=O)CNC(=O)C1CCCCC1)Nc1ccccc1	-4	x	-2	2	x	2	x	x
FC(F)C(F)(F)c1cc(-c2ccccc2)n[nH]1	-4	115	-3	-3	0	2	x	x
O=C(CCN1CCOCC1)Nc1ccc2c(c1)CCC2	-6	100	-3	1	-7	-3	x	x
CN1C(=O)CC(Nc2cccc3cccc(N)c23)C1=O (stereo not drawn)	x	119	-1	x	9	-15	x	x
CC1CCC(NC(=O)CN2C(=O)COc3ccc(S(=O)(=O)N4CCCC4)cc32)CC1 (stereo not drawn)	x	x	x	x	-7	x	x	x
CCOc1ccc(S(=O)(=O)N/N=C(\C)C2CCCCC2)cc1	0	106	6	7	43*	6	-2	9
COc1ccc(CCNS(=O)(=O)c2ccc3c(c2)OCCO3)cc1	1	101	3	0	-3	-2	x	x
COc1ccccc1CC(=O)N1CCN(c2ccc([N+](=O)[O-])cc2)CC1	-1	99	-18	0	5	-4	x	x
